Assay results taken from ChEMBL document CHEMBL3877250, “Design, synthesis, and biological evaluation of (2E)-(2-oxo-1, 2-dihydro-3H-indol-3-ylidene)acetate derivatives as anti-proliferative agents through ROS-induced cell apoptosis” (Eur J Med Chem, 2016).
Active and inactive are the calls of the source. The rule behind the calls is not given here.

How the values were obtained:
[1] = Antitumor activity against human HepG2 cells assessed as growth inhibition at 20 uM after 72 hrs by CCK-8 assay; type: functional; settings: HepG2, 72 h, read-out: GI
How it was run: (§1)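 Cells kept in RPMI 1640 with 10% heat-inactivated fetal calf serum and 1% streptomycin/penicillin at 37 °C, 5% CO2. After compound exposure, CCK-8 was added and cells were incubated 4 h at 37 °C, then absorbance was read at 450 nm. Viability is relative to untreated cells (100%). IC50 comes from nonlinear regression, mean of three separate determinations. Single-concentration screen at 20 µM.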

HCT-116 [2] = assay: Inhibition of TrxR in human HCT116 cells after 3 hrs by DTNB assay; type: cell-based
How it was run: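 HCT116 cells plated at 4 × 10⁵ cells/well in six-well plates and incubated with or without compound for 3 h. Total protein extracted and quantified. Cellular TrxR activity measured by a DTNB-based kit with absorbance read at 412 nm.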

[3] = Cell cycle arrest in human HCT116 cells assessed as G1 phase accumulation at 1 uM after 48 hrs by Annexin V-FITC/propidium iodide staining based flow cytometry (reference value: 40.83%); type: functional; settings: HCT-116
[4] = Cell cycle arrest in human HCT116 cells assessed as sub-G1 phase accumulation at 0.1 uM after 48 hrs by Annexin V-FITC/propidium iodide staining based flow cytometry (reference value: 4.36%); type: functional; settings: HCT-116
[5] = Cytotoxicity against human HCT116 cells assessed as growth inhibition at 20 uM after 72 hrs by CCK-8 assay; type: functional; settings: HCT-116, 72 h, read-out: GI; how it was run: as §1
[6] = Cell cycle arrest in human HCT116 cells assessed as G2/M phase accumulation at 0.1 uM after 48 hrs by Annexin V-FITC/propidium iodide staining based flow cytometry (reference value: 25.3%); type: functional; settings: HCT-116
[7] = Cell cycle arrest in human HCT116 cells assessed as G2/M phase accumulation at 4 uM after 48 hrs by Annexin V-FITC/propidium iodide staining based flow cytometry (reference value: 25.3%); type: functional; settings: HCT-116
HCT-116 [8] = assay: Induction of apoptosis in human HCT116 cells assessed as activation of cleaved caspases 3 after 9 hrs by Western blot method; type: functional, cell-based
How it was run: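 HCT116 plated at 4×10^5 cells/well and incubated with or without compound for 9 h. Protein then extracted and run on 12% SDS-PAGE western blot probed with anti-cleaved caspase 3, anti-caspase 3, anti-Bax and anti-Bcl-2.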

[9] = Cytotoxicity against human L02 cells after 72 hrs by CCK-8 assay; type: toxicity, cell-based; how it was run: as §1
[10] = Cytotoxicity against human MDA-MB-231 cells after 72 hrs by CCK-8 assay; type: functional, cell-based; settings: MDA-MB-231, 72 h; how it was run: as §1
HCT-116 [11] = assay: Induction of apoptosis in human HCT116 cells assessed as early apoptotic cells at 0.5 uM after 48 hrs by Annexin V-FITC/propidium iodide staining based flow cytometry (reference value: 3.8%); type: functional
How it was run: (§2)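 HCT116 seeded at 2×10^5 cells/well, cultured 6 h, then treated 48 h at 0.1, 0.5, 1, 4, 8 or 16 µM; DMSO (0.1%) served as vehicle. Cells washed twice in cold PBS, resuspended in binding buffer with FITC Annexin V and PI for 15 min at RT in the dark, diluted, and run on flow cytometry within 1 h.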

[12] = Cytotoxicity against human SW480 cells assessed as growth inhibition at 20 uM after 72 hrs by CCK-8 assay; type: functional; settings: SW480, 72 h, read-out: GI; how it was run: as §1
[13] = Cell cycle arrest in human HCT116 cells assessed as G1 phase accumulation at 0.5 uM after 48 hrs by Annexin V-FITC/propidium iodide staining based flow cytometry (reference value: 40.83%); type: functional; settings: HCT-116
[14] = Cell cycle arrest in human HCT116 cells assessed as S phase accumulation at 4 uM after 48 hrs by Annexin V-FITC/propidium iodide staining based flow cytometry (reference value: 28.43%); type: functional; settings: HCT-116
[15] = Cytotoxicity against human Saos2 cells after 72 hrs by CCK-8 assay; type: functional, cell-based; settings: SAOS-2, 72 h; how it was run: as §1
[16] = Cytotoxicity against human HL60 cells assessed as growth inhibition at 20 uM after 72 hrs by CCK-8 assay; type: functional; settings: HL-60, 72 h, read-out: GI; how it was run: as §1
[17] = Cytotoxicity against human HCT116 cells after 72 hrs by CCK-8 assay; type: functional, cell-based; settings: HCT-116, 72 h; how it was run: as §1
[18] = Cell cycle arrest in human HCT116 cells assessed as S phase accumulation at 0.1 uM after 48 hrs by Annexin V-FITC/propidium iodide staining based flow cytometry (reference value: 28.43%); type: functional; settings: HCT-116
HCT-116 [19] = assay: Induction of apoptosis in human HCT116 cells assessed as increase in Bax protein level after 9 hrs by Western blot method; type: functional, cell-based
How it was run: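 HCT116 cells plated at 4 × 10⁵ cells/well in six-well plates. Incubated with or without compound for 9 h, then proteins extracted. Lysates resolved by 12% SDS-PAGE and immunoblotted with anti-Bax and anti-Bcl-2 antibodies.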

[20] = Cytotoxicity against human HepG2 cells after 72 hrs by CCK-8 assay; type: functional, cell-based; settings: HepG2, 72 h; how it was run: as §1
[21] = Cell cycle arrest in human HCT116 cells assessed as S phase accumulation at 3 uM after 48 hrs by Annexin V-FITC/propidium iodide staining based flow cytometry (reference value: 28.43%); type: functional; settings: HCT-116
HCT-116 [22] = assay: Induction of apoptosis in human HCT116 cells assessed as late apoptotic cells at 0.1 uM after 48 hrs by Annexin V-FITC/propidium iodide staining based flow cytometry (reference value: 6.7%); type: functional
HCT-116 [23] = assay: Induction of apoptosis in human HCT116 cells assessed as early apoptotic cells at 4 uM after 48 hrs by Annexin V-FITC/propidium iodide staining based flow cytometry (reference value: 3.8%); type: functional; how it was run: as §2
[24] = Cell cycle arrest in human HCT116 cells assessed as sub-G1 phase accumulation at 1 uM after 48 hrs by Annexin V-FITC/propidium iodide staining based flow cytometry (reference value: 4.36%); type: functional; settings: HCT-116
HCT-116 [25] = assay: Induction of apoptosis in human HCT116 cells assessed as late apoptotic cells at 8 uM after 48 hrs by Annexin V-FITC/propidium iodide staining based flow cytometry (reference value: 6.7%); type: functional
HCT-116 [26] = assay: Induction of apoptosis in human HCT116 cells assessed as live cells at 1 uM after 48 hrs by Annexin V-FITC/propidium iodide staining based flow cytometry (reference value: 88.7%); type: functional
[27] = Cell cycle arrest in human HCT116 cells assessed as sub-G1 phase accumulation at 3 uM after 48 hrs by Annexin V-FITC/propidium iodide staining based flow cytometry (reference value: 4.36%); type: functional; settings: HCT-116
[28] = Cytotoxicity against human OVCAR3 cells assessed as growth inhibition at 20 uM after 72 hrs by CCK-8 assay; type: functional; settings: OVCAR-3, 72 h, read-out: GI; how it was run: as §1
HCT-116 [29] = assay: Induction of apoptosis in human HCT116 cells assessed as live cells at 4 uM after 48 hrs by Annexin V-FITC/propidium iodide staining based flow cytometry (reference value: 88.7%); type: functional
[30] = Cell cycle arrest in human HCT116 cells assessed as G2/M phase accumulation at 0.5 uM after 48 hrs by Annexin V-FITC/propidium iodide staining based flow cytometry (reference value: 25.3%); type: functional; settings: HCT-116
[31] = Cell cycle arrest in human HCT116 cells assessed as sub-G1 phase accumulation at 0.5 uM after 48 hrs by Annexin V-FITC/propidium iodide staining based flow cytometry (reference value: 4.36%); type: functional; settings: HCT-116

CC(C)(C)OC(=O)/C=C1/C(=O)Nc2ccccc21
inhibition of growth at 20 µM [1]: 86.1% | inhibition (HCT-116 [2]): Dose-dependent effect | Activity [3]: 25.4% | Activity [4]: 1.27% | inhibition of growth at 20 µM [5]: 89.5% | Activity [6]: 20.6% | Activity [7]: 11.7% | Activity (HCT-116 [8]): Active | IC50 at 72 h [9]: 2.45 µM | IC50 [10]: 2.52 µM | Activity (HCT-116 [11]): 2.9% | inhibition of growth at 20 µM [12]: 78.1% | Activity [13]: 40.9% | Activity [14]: 22.8% | IC50 [15]: 6.11 µM | inhibition of growth at 20 µM [16]: 94.5% | IC50 [17]: 2.64 µM | Activity [18]: 32.9% | Activity (HCT-116 [19]): Active | IC50 [20]: 4.64 µM | Activity [21]: 30.1% | Activity (HCT-116 [22]): 6.2% | Activity (HCT-116 [23]): 3.6% | Activity [24]: 1.06% | Activity (HCT-116 [25]): 13.6% | Activity (HCT-116 [26]): 87.9% | Activity [27]: 5.11% | inhibition of growth at 20 µM [28]: 59.6% | Activity (HCT-116 [29]): 89.1% | Activity [30]: 27.4% | Activity [31]: 0.25%
